Test results published in ChEMBL document CHEMBL4680093 (J Med Chem, 2016).
Activity calls are given as the source filed them. The rule behind the calls is not given here.

Key:
[1] = Metabolic stability in mouse liver microsomes assessed as compound remaining after 30 mins; type: ADME, Microsome; details: read-out: Stabilty
[2] = In-vivo inhibition of 11beta-HSD1 activity in C57BL/6 mouse liver assessed as reduction in cortisone to-cortisol conversion at 10 mg/kg, po measured after 2 hrs by ELISA; type: functional; details: C57BL/6, Liver
[3] = In-vivo inhibition of 11beta-HSD1 activity in C57BL/6 mouse epididymal fat assessed as reduction in cortisone to-cortisol conversion at 10 mg/kg, po measured after 2 hrs by ELISA; type: functional; details: C57BL/6, Epididymal fat pad
Procedure, shortened: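 Male C57BL/6 mice dosed orally once at 3, 10 or 30 mg/kg in sterile water containing 0.5% methylcellulose and 1% Tween80, then sacrificed at 2 or 6 h. Liver and epididymal fat pads incubated ex vivo in culture medium containing cortisone. Cortisol formed was measured by ELISA and reported as % inhibition versus vehicle.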

Cytochrome P450 2C9 = Cytochrome P450 2C9 (Homo sapiens, UniProt P11712); experiment: Inhibition of CYP2C9 in pooled human liver microsomes using diclofenac as substrate in presence of NADPH incubated for 10 mins by LC-MS/MS analysis
Sequence of Cytochrome P450 2C9 (P11712 whole entry): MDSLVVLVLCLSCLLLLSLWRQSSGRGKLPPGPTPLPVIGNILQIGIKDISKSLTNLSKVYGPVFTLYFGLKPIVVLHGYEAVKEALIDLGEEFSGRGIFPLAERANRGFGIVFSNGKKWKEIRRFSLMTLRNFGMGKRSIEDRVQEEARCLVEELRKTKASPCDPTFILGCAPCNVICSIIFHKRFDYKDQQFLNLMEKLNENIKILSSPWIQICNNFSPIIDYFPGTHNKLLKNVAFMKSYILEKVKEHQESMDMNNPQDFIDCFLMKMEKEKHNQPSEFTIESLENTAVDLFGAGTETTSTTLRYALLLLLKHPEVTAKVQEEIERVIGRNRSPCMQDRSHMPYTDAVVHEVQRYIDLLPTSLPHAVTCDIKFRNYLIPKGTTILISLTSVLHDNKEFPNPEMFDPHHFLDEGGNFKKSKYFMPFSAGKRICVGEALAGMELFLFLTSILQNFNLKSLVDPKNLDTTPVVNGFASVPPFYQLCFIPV

Cytochrome P450 2D6 = Cytochrome P450 2D6 (Homo sapiens, UniProt P10635); experiment: Inhibition of CYP2D6 in pooled human liver microsomes using dextromethorphan as substrate in presence of NADPH incubated for 10 mins by LC-MS/MS analysis
Sequence of Cytochrome P450 2D6 (P10635 whole entry): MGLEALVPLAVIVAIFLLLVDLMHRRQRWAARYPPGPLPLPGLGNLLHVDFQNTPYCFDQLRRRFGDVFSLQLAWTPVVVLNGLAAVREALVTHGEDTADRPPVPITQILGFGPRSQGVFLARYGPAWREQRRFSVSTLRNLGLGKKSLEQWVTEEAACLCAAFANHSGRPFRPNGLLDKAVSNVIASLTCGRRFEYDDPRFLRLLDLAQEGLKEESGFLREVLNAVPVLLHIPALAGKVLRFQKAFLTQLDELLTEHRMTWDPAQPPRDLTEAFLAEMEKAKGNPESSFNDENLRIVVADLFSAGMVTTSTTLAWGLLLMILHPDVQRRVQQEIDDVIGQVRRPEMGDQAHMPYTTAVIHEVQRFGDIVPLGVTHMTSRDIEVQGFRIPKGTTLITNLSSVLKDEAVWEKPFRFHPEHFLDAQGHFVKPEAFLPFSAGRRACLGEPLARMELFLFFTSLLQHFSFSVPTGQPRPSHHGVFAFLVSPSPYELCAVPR

Cytochrome P450 2C19 = Cytochrome P450 2C19 (Homo sapiens, UniProt P33261); experiment: Inhibition of CYP2C19 in pooled human liver microsomes using mephenytoin as substrate in presence of NADPH incubated for 10 mins by LC-MS/MS analysis
Sequence of Cytochrome P450 2C19 (P33261 whole entry): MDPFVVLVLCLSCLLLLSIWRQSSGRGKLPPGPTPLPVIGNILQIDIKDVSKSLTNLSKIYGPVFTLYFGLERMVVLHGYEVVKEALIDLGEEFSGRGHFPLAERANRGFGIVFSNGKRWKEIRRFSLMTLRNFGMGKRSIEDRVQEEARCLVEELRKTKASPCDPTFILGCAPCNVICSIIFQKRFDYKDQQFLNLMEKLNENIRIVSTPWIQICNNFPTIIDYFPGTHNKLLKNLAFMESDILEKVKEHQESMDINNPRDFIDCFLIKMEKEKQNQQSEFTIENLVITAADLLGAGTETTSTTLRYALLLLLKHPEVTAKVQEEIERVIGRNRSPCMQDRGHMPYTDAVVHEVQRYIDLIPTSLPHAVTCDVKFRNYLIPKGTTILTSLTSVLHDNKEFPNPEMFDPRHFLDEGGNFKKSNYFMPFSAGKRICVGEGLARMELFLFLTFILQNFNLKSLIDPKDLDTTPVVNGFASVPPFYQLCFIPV

Cytochrome P450 3A4 = Cytochrome P450 3A4 (Homo sapiens, UniProt P08684); experiment: Inhibition of CYP3A4 in pooled human liver microsomes using midazolam as substrate in presence of NADPH incubated for 10 mins by LC-MS/MS analysis
Sequence of Cytochrome P450 3A4 (P08684 whole entry): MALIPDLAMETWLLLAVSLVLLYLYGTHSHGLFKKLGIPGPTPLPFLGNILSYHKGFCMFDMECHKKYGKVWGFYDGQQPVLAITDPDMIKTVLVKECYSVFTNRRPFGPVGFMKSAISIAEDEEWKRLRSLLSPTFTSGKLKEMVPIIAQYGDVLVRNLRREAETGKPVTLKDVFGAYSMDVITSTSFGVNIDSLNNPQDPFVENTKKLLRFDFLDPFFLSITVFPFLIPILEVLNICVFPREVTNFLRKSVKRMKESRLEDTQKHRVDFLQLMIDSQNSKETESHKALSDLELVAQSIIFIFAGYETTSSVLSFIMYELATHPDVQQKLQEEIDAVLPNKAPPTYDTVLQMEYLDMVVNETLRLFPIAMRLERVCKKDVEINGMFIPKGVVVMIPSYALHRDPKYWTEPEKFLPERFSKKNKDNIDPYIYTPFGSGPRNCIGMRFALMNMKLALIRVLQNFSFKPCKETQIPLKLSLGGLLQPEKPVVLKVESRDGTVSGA

Cytochrome P450 1A2 = molecular target: T1, Cytochrome P450 1A2 (Homo sapiens, UniProt P05177); experiment: Inhibition of CYP1A2 in pooled human liver microsomes using phenacetin as substrate in presence of NADPH incubated for 10 mins by LC-MS/MS analysis
T1 sequence (P05177 whole entry): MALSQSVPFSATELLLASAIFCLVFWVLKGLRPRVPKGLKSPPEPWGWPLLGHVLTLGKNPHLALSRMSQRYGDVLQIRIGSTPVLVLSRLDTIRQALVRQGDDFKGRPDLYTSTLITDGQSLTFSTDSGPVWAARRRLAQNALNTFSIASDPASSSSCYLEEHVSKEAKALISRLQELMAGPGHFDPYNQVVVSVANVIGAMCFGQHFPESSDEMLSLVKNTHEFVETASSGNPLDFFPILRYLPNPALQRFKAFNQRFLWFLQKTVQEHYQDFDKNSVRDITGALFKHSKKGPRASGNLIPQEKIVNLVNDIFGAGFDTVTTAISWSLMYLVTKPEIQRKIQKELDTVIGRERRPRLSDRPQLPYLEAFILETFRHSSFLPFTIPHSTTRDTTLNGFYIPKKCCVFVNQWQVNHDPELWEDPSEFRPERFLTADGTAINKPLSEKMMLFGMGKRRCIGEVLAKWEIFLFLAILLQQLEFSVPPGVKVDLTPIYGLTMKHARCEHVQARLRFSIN

[4] = molecular target: T2, Nuclear receptor subfamily 1 group I member 2 (Homo sapiens, UniProt O75469); experiment: Activation of PXR (unknown origin) at 10 uM relative to rifampicin; type: ADME
T2 sequence (O75469 whole entry): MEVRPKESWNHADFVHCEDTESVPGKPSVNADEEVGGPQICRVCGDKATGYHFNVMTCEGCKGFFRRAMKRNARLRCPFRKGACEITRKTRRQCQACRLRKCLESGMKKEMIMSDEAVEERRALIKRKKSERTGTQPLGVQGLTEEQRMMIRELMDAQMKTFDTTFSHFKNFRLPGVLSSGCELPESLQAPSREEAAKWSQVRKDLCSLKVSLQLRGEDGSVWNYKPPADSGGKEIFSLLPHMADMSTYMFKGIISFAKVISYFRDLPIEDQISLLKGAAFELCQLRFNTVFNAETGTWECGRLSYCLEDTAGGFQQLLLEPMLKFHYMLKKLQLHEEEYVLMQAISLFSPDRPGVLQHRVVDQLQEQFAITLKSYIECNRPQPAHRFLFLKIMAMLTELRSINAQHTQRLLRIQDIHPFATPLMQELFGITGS

[5] = molecular target: 11-beta-hydroxysteroid dehydrogenase 1 (Homo sapiens, UniProt P28845); experiment: Inhibition of human 11beta-HSD1 expressed in HEK293 cells using cortisone by ELISA
Sequence of 11-beta-hydroxysteroid dehydrogenase 1 (P28845 whole entry): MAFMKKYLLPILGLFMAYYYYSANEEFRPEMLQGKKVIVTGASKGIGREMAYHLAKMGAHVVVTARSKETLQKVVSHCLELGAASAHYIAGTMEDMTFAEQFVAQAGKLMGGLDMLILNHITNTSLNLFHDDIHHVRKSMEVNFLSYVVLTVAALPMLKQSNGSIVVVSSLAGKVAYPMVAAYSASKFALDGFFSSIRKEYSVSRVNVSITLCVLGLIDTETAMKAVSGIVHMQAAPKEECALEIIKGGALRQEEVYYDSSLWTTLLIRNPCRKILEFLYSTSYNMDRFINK

Mus musculus [6] = experiment: Improvement in lipid profile in C57BL/6-Lep^ob (ob/ob) mouse assessed as triglyceride level at 300 mg/kg, po dosed once daily for 25 days (reference value: 90.9 +/- 5.5 mg/dl); type: functional; details: time 25 day
[7] = Reduction in HbA1c level in C57BL/6-Lep^ob (ob/ob) mouse at 300 mg/kg, po dosed once daily for 25 days relative to control; type: functional; parameters: scale not given: the % may be the effect or the level left; details: time 25 day
Procedure, shortened: (§1)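 Eight-week-old male ob/ob mice were dosed orally once daily for 25 days with vehicle (sterile water, 0.5% methylcellulose, 1% Tween80), test compound 20 mg/kg, metformin 300 mg/kg, or the combination. Baseline postprandial glucose and HbA1c were checked from tail-vein blood. Changes in HbA1c and non-fasting blood glucose were expressed relative to the vehicle group.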

Mus musculus [8] = experiment: Improvement in lipid profile in C57BL/6-Lep^ob (ob/ob) mouse assessed as LDL cholesterol level at 300 mg/kg, po dosed once daily for 25 days (reference value: 30.3 +/- 0.8 mg/dl); type: functional; details: time 25 day
Mus musculus [9] = experiment: Reduction in nonfasting blood glucose level in C57BL/6-Lep^ob (ob/ob) mouse at 300 mg/kg, po dosed once daily for 25 days relative to control; type: functional, organism-based; details: time 25.0 day; procedure, shortened: as §1
Mus musculus [10] = experiment: Improvement in lipid profile in C57BL/6-Lep^ob (ob/ob) mouse assessed as total cholesterol level at 300 mg/kg, po dosed once daily for 25 days (reference value: 286.6 +/- 6.3 mg/dl); type: functional; details: time 25 day
[11] = Reduction in HbA1c in patient with type 2 diabetes exhibiting inadequate glycemic control with metformin alone dosed for 12 weeks during phase 2 trial; type: functional, Homo sapiens; parameters: scale not given: the % may be the effect or the level left
[12] = Reduction in fasting plasma glucose in patient with type 2 diabetes exhibiting inadequate glycemic control with metformin alone dosed for 12 weeks during phase 2 trial; type: functional, Homo sapiens
[13] = Reduction in HOMA-IR in patient with type 2 diabetes exhibiting inadequate glycemic control with metformin alone dosed for 12 weeks during phase 2 trial; type: functional, Homo sapiens; parameters: scale not given: the % may be the effect or the level left

Compound: CNC(=O)c1ccc(N2CCN(c3cccc(C(=O)NC4C5CC6CC4CC(O)(C6)C5)n3)[C@H](C)C2)cc1 (stereo partly specified)
- remaining at 0.5 h [1]: 61%
- inhibition in vivo at 10 mg/kg [2]: 0%
- inhibition in vivo at 10 mg/kg [3]: 34%

Compound: C[C@@H]1CN(c2ccc(C(N)=O)nc2)CCN1c1cccc(C(=O)NC2C3CC4CC2CC(O)(C4)C3)n1 (stereo partly specified)
- remaining at 0.5 h [1]: 23%

Compound: C[C@@H]1CN(c2cc(F)c(S(C)(=O)=O)cc2F)CCN1c1nccc(C(=O)NC2C3CC4CC2CC(O)(C4)C3)n1 (stereo partly specified)
- remaining at 0.5 h [1]: 92%
- inhibition in vivo at 10 mg/kg [2]: 80%
- inhibition in vivo at 10 mg/kg [3]: 85%

Compound: C[C@@H]1CN(c2ccc(C(N)=O)cc2)CCN1c1cccc(C(=O)NC2C3CC4CC2CC(O)(C4)C3)n1 (stereo partly specified)
- remaining at 0.5 h [1]: 57%
- inhibition in vivo at 10 mg/kg [2]: 0%
- inhibition in vivo at 10 mg/kg [3]: 26%

Compound: C[C@@H]1CN(c2ccc(S(C)(=O)=O)cc2)CCN1c1nccc(C(=O)NC2C3CC4CC2CC(O)(C4)C3)n1 (stereo partly specified)
- IC50 (Cytochrome P450 2C9): > 10 µM
- remaining at 0.5 h [1]: 92%
- IC50 (Cytochrome P450 2D6): > 10 µM
- IC50 (Cytochrome P450 2C19): > 10 µM
- IC50 (Cytochrome P450 3A4): > 10 µM
- inhibition in vivo at 10 mg/kg [2]: 48%
- inhibition in vivo at 10 mg/kg [3]: 81%
- IC50 (Cytochrome P450 1A2): > 10 µM

Compound: C[C@@H]1CN(c2ccc(S(C)(=O)=O)cc2)CCN1c1cccc(C(=O)NC2C3CC4CC2CC(O)(C4)C3)n1 (stereo partly specified)
- IC50 (Cytochrome P450 2C9): > 10 µM
- Activity [4]: 32.7%
- remaining at 0.5 h [1]: 97%
- IC50 (Cytochrome P450 2D6): > 10 µM
- IC50 (Cytochrome P450 2C19): 3.7 µM
- IC50 (Cytochrome P450 3A4): 0.97 µM
- inhibition in vivo at 10 mg/kg [2]: 70%
- inhibition in vivo at 10 mg/kg [3]: 86%
- IC50 (Cytochrome P450 1A2): > 10 µM
- IC50 [5]: 0.0031 µM

Compound: C[C@@H]1CN(c2ccc(S(N)(=O)=O)cc2)CCN1c1cccc(C(=O)NC2C3CC4CC2CC(O)(C4)C3)n1 (stereo partly specified)
- remaining at 0.5 h [1]: 65%
- inhibition in vivo at 10 mg/kg [2]: 0%
- inhibition in vivo at 10 mg/kg [3]: 11%

Compound: C[C@@H]1CN(c2c(F)cc(S(C)(=O)=O)cc2F)CCN1c1nccc(C(=O)NC2C3CC4CC2CC(O)(C4)C3)n1 (stereo partly specified)
- remaining at 0.5 h [1]: 95%

Compound: C[C@@H]1CN(c2ccc(F)cc2)CCN1c1nccc(C(=O)NC2C3CC4CC2CC(O)(C4)C3)n1 (stereo partly specified)
- remaining at 0.5 h [1]: 82%

Compound: C[C@@H]1CN(c2ccc(S(C)(=O)=O)cc2Cl)CCN1c1nccc(C(=O)NC2C3CC4CC2CC(O)(C4)C3)n1 (stereo partly specified)
- remaining at 0.5 h [1]: 96%
- inhibition in vivo at 10 mg/kg [2]: 77%
- inhibition in vivo at 10 mg/kg [3]: 82%

Compound: C[C@@H]1CN(c2ccc(C(C)(C)O)nc2)CCN1c1cccc(C(=O)NC2C3CC4CC2CC(O)(C4)C3)n1 (stereo partly specified)
- remaining at 0.5 h [1]: 76%
- inhibition in vivo at 10 mg/kg [2]: 63%
- inhibition in vivo at 10 mg/kg [3]: 87%

Compound: CNC(=O)c1ccc(N2CCN(c3cccc(C(=O)NC4C5CC6CC4CC(O)(C6)C5)n3)[C@H](C)C2)cn1 (stereo partly specified)
- IC50 (Cytochrome P450 2C9): > 10 µM
- remaining at 0.5 h [1]: 66%
- IC50 (Cytochrome P450 2D6): > 10 µM
- IC50 (Cytochrome P450 2C19): 0.7 µM
- IC50 (Cytochrome P450 3A4): > 10 µM
- inhibition in vivo at 10 mg/kg [2]: 52%
- inhibition in vivo at 10 mg/kg [3]: 85%
- IC50 (Cytochrome P450 1A2): > 10 µM

Compound: C[C@@H]1CN(c2ccc(C#N)cc2)CCN1c1nccc(C(=O)NC2C3CC4CC2CC(O)(C4)C3)n1 (stereo partly specified)
- remaining at 0.5 h [1]: 86%
- inhibition in vivo at 10 mg/kg [2]: 6%
- inhibition in vivo at 10 mg/kg [3]: 12%

Compound: Cc1cc(S(C)(=O)=O)ccc1N1CCN(c2nccc(C(=O)NC3C4CC5CC3CC(O)(C5)C4)n2)[C@H](C)C1 (stereo partly specified)
- remaining at 0.5 h [1]: 90%
- inhibition in vivo at 10 mg/kg [2]: 64%
- inhibition in vivo at 10 mg/kg [3]: 77%

Compound: C[C@@H]1CN(c2ccc(C(C)(C)O)cc2F)CCN1c1nccc(C(=O)NC2C3CC4CC2CC(O)(C4)C3)n1 (stereo partly specified)
- remaining at 0.5 h [1]: 98%
- inhibition in vivo at 10 mg/kg [2]: 43%
- inhibition in vivo at 10 mg/kg [3]: 74%

Compound: CN(C)C(=N)NC(=N)N [METFORMIN]
- Activity (Mus musculus [6]): 99.9 mg/dL
- Activity [7]: 0.7%
- Activity (Mus musculus [8]): 23.9 mg/dL
- Activity (Mus musculus [9]): inactive
- Activity (Mus musculus [10]): 252.6 mg/dL

Compound: O=C(NC1CCCCC1)[C@H]1CCCN(S(=O)(=O)c2cccc(Cl)c2)C1
- Activity [11]: 0.6%
- Activity [12]: 24 mg/dL
- Activity [13]: 24%

Compound: C[C@@H]1CN(c2ccc(C(F)(F)F)cc2)CCN1c1nccc(C(=O)NC2C3CC4CC2CC(O)(C4)C3)n1 (stereo partly specified)
- remaining at 0.5 h [1]: 90%

Compound: C[C@@H]1CN(c2ccc(C(=O)O)cc2)CCN1c1cccc(C(=O)NC2C3CC4CC2CC(O)(C4)C3)n1 (stereo partly specified)
- remaining at 0.5 h [1]: 71%

Compound: C[C@@H]1CN(c2ccc(C(C)(C)O)cc2)CCN1c1nccc(C(=O)NC2C3CC4CC2CC(O)(C4)C3)n1 (stereo partly specified)
- remaining at 0.5 h [1]: 99%
- inhibition in vivo at 10 mg/kg [2]: 32%
- inhibition in vivo at 10 mg/kg [3]: 46%

Compound: C[C@@H]1CN(c2ccc(Cl)cc2)CCN1c1nccc(C(=O)NC2C3CC4CC2CC(O)(C4)C3)n1 (stereo partly specified)
- remaining at 0.5 h [1]: 78%

Compound: CNS(=O)(=O)c1ccc(N2CCN(c3cccc(C(=O)NC4C5CC6CC4CC(O)(C6)C5)n3)[C@H](C)C2)cc1 (stereo partly specified)
- remaining at 0.5 h [1]: 83%
- inhibition in vivo at 10 mg/kg [2]: 12%
- inhibition in vivo at 10 mg/kg [3]: 33%

Compound: CCS(=O)(=O)c1ccc(N2CCN(c3nccc(C(=O)NC4C5CC6CC4CC(O)(C6)C5)n3)[C@H](C)C2)c(F)c1 (stereo partly specified)
- remaining at 0.5 h [1]: 91%
- inhibition in vivo at 10 mg/kg [2]: 79%
- inhibition in vivo at 10 mg/kg [3]: 82%
